Measurements reported in PMC2948851 (European journal of pharmacology, 2010).
Marks after values point to notes of the source that are not given here.

What was measured:
Format in all cases: cell-based
[1] = target: human P2Y12 receptor wild-type (Homo sapiens, UniProt Q9H244)
In short: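 CHO-K1 stably expressing N-terminally HA-tagged human P2Y12 (Ham's F-12, 10% FBS, 500 µg/ml hygromycin B); [3H]adenine-labelled overnight, 0.4 mM IBMX 10 min, then 20 µM forskolin with ADP (0.01–10 µM) and/or antagonist (0.001–1 µM, against 10 µM ADP) 5 min, 37°C. TCA stop; [3H]cAMP/([3H]ATP+[3H]cAMP) conversion, normalized to forskolin alone; IC50 calculated; mean ± S.E.M., n=3.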

[2] = target: human P2Y12 receptor F104S mutant (Homo sapiens, UniProt Q9H244, F104S); experiment: cAMP assay, CHO-K1 cells expressing F104S mutant P2Y12
human P2Y12 receptor F104S mutant, sequence (Q9H244 whole entry F104S): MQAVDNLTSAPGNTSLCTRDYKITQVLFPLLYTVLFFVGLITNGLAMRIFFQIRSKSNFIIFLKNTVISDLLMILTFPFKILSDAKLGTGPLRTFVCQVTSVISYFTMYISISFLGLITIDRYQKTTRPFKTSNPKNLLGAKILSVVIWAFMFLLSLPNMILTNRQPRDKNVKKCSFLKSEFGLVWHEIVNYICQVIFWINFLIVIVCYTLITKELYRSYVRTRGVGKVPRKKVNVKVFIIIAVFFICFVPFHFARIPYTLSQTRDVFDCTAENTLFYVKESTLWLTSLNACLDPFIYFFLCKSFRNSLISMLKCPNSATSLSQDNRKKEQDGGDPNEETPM

[3] = target: human P2Y12 receptor Y109S mutant (Homo sapiens, UniProt Q9H244, Y109S); experiment: cAMP assay, CHO-K1 cells expressing Y109S mutant P2Y12
human P2Y12 receptor Y109S mutant, sequence (Q9H244 whole entry Y109S): as the sequence (Q9H244 whole entry F104S) above, with S104F, Y109S counted along it

[4] = target: human P2Y12 receptor F198P mutant (Homo sapiens, UniProt Q9H244, F198P); experiment: cAMP assay, CHO-K1 cells expressing F198P mutant P2Y12
human P2Y12 receptor F198P mutant, sequence (Q9H244 whole entry F198P): as the sequence (Q9H244 whole entry F104S) above, with S104F, F198P counted along it

[5] = target: human P2Y12 receptor H253S mutant (Homo sapiens, UniProt Q9H244, H253S); experiment: cAMP assay, CHO-K1 cells expressing H253S mutant P2Y12
human P2Y12 receptor H253S mutant, sequence (Q9H244 whole entry H253S): as the sequence (Q9H244 whole entry F104S) above, with S104F, H253S counted along it

[6] = target: human P2Y12 receptor R256T mutant (Homo sapiens, UniProt Q9H244, R256T); experiment: cAMP assay, CHO-K1 cells expressing R256T mutant P2Y12
human P2Y12 receptor R256T mutant, sequence (Q9H244 whole entry R256T): as the sequence (Q9H244 whole entry F104S) above, with S104F, R256T counted along it

[7] = target: human P2Y12 receptor R256Q mutant (Homo sapiens, UniProt Q9H244, R256Q); experiment: cAMP assay, CHO-K1 cells expressing R256Q mutant P2Y12
human P2Y12 receptor R256Q mutant, sequence (Q9H244 whole entry R256Q): as the sequence (Q9H244 whole entry F104S) above, with S104F, R256Q counted along it

[8] = target: human P2Y12 receptor R265W mutant (Homo sapiens, UniProt Q9H244, R265W); experiment: cAMP assay, CHO-K1 cells expressing R265W mutant P2Y12
human P2Y12 receptor R265W mutant, sequence (Q9H244 whole entry R265W): as the sequence (Q9H244 whole entry F104S) above, with S104F, R265W counted along it

[9] = target: human P2Y12 receptor R256Q/R265W double mutant (Homo sapiens, UniProt Q9H244, R256Q/R265W); experiment: cAMP assay, CHO-K1 cells expressing R256Q/R265W double mutant P2Y12
human P2Y12 receptor R256Q/R265W double mutant, sequence (Q9H244 whole entry R256Q/R265W): as the sequence (Q9H244 whole entry F104S) above, with S104F, R256Q, R265W counted along it

[10] = target: human P2Y12 receptor S288P mutant (Homo sapiens, UniProt Q9H244, S288P); experiment: cAMP assay, CHO-K1 cells expressing S288P mutant P2Y12
human P2Y12 receptor S288P mutant, sequence (Q9H244 whole entry S288P): as the sequence (Q9H244 whole entry F104S) above, with S104F, S288P counted along it

[11] = CHO-K1, read-out: inhibition of cAMP at 10 μM ADP

human P2Y12 receptor wild-type, sequence (Q9H244 whole entry): as the sequence (Q9H244 whole entry F104S) above, with S104F counted along it

`Nc1ncnc2c1ncn2[C@@H]1O[C@H](COP(=O)(O)OP(=O)(O)O)[C@@H](O)[C@H]1O` [ADP, Adenosine diphosphate] was tested. Which IC50 [1] did it give?
The IC50 was 250 ± 40 nM.

And the inhibition at 10 µM ([1]; CHO-K1, read-out: cAMP inhibition at 10 μM ADP, wild-type, 10 μM ADP)?
The inhibition at 10 µM was about 85%.

What about the “Max. inhibition by ADP (% of control)” value ([1]; Wild-type construct, CHO-K1, 20 μM forskolin, cAMP) of the same compound?
The value was 85.37 ± 2.14 (3) % of control.

And the IC50 [2]?
Its IC50 is 60 ± 10 nM.

And the “Max. inhibition by ADP (% of control)” value ([2]; F104S construct, CHO-K1, 20 μM forskolin, cAMP)?
Its value is 77.7 ± 1.12 (3) % of control.

What about the “increase of potency of activation by ADP vs wild-type” value ([2]; F104S vs wild-type) of the same compound?
The value was 5 fold.

And the IC50 [3]?
The IC50 was 170 ± 90 nM.

What about the inhibition at 10 µM ([3]; CHO-K1, read-out: cAMP inhibition at 10 μM ADP) of the same compound?
The inhibition at 10 µM was about 20%.

And the “Max. inhibition by ADP (% of control)” value ([3]; Y109S construct, CHO-K1, 20 μM forskolin, cAMP)?
The value was 31.96 ± 0.15 ^b (3) % of control.

And the IC50 [4]?
Its IC50 is 150 ± 50 nM.

What about the inhibition at 10 µM ([4]; CHO-K1, read-out: maximal inhibition of cAMP level at 10 μM ADP) of the same compound?
The inhibition at 10 µM was about 40%.

What about the “Max. inhibition by ADP (% of control)” value ([4]; F198P construct, CHO-K1, 20 μM forskolin, cAMP) of the same compound?
The value was 40.37 ± 10.64 ^b(3) % of control.

What about the IC50 [5] of the same compound?
Its IC50 is 350 ± 210 nM.

What about the inhibition at 10 µM [5, 11] of the same compound?
Its inhibition at 10 µM is about 60%.

And the “Max. inhibition by ADP (% of control)” value ([5]; H253S construct, CHO-K1, 20 μM forskolin, cAMP)?
The value was 62.21 ± 1.93 (3) % of control.

And the IC50 [6]?
Its IC50 is 290 ± 50 nM.

And the “Max. inhibition by ADP (% of control)” value ([6]; R256T construct, CHO-K1, 20 μM forskolin, cAMP)?
Its value is 79.53 ± 4.83 (3) % of control.

What about the IC50 [7] of the same compound?
Its IC50 is 570 ± 30 nM.

What about the “Max. inhibition by ADP (% of control)” value ([7]; R256Q construct, CHO-K1, 20 μM forskolin, cAMP) of the same compound?
The value was 75.32 ± 6.91 (3) % of control.

And the IC50 [8]?
Its IC50 is 450 ± 210 nM.

What about the inhibition at 10 µM [8, 11] of the same compound?
Its inhibition at 10 µM is about 60%.

And the “Max. inhibition by ADP (% of control)” value ([8]; R265W construct, CHO-K1, 20 μM forskolin, cAMP)?
The value was 58.01 ± 3.08 ^a (3) % of control.

What about the IC50 [9] of the same compound?
The IC50 was 6460 ± 190 nM.

What about the “Max. inhibition by ADP (% of control)” value ([9]; R256QR265W construct, CHO-K1, 20 μM forskolin, cAMP) of the same compound?
Its value is 56.68 ± 6.32 ^a (3) % of control.

And the IC50 [10]?
The IC50 was 40 ± 10 nM.

What about the “Max. inhibition by ADP (% of control)” value ([10]; S288P construct, CHO-K1, 20 μM forskolin, cAMP) of the same compound?
Its value is 68.89 ± 6.24 (3) % of control.

What about the “left shift of ADP concentration curve vs wild-type” value ([10]; S288P vs wild-type) of the same compound?
The value was “about 4 fold”.

How did the “antagonism effect of AR-C69931MX at 10 nM” value ([1]; wild-type, 10 nM AR-C69931MX, 10 μM ADP) turn out when `CSCCNc1nc(SCCC(F)(F)F)nc2c1ncn2[C@@H]1O[C@H](COP(=O)(O)OP(=O)(O)C(Cl)(Cl)P(=O)(O)O)[C@@H](O)[C@H]1O` [AR-C69931MX] was run?
The value was “did not occur”.

What about the “AR-C69931MX concentration required to completely inhibit 10 μM ADP-induced inhibition of cAMP” value ([1]; wild-type, 10 μM ADP) of the same compound?
Its value is 1 µM.

What about the “AR-C69931MX concentration enough to block ADP (10 μM)-induced activation” value ([6]; R256T, 10 μM ADP) of the same compound?
Its value is 100 nM.

What about the “shift of AR-C69931MX concentration curve vs wild-type” value ([6]; R256T, in the presence of 10 μM ADP) of the same compound?
Its value is “significant left shift”.

What about the “shift of AR-C69931MX concentration curve vs wild-type” value ([7]; R256Q, in the presence of 10 μM ADP) of the same compound?
Its value is “leftward shift”.

What about the “AR-C69931MX concentration enough to block ADP-induced activation” value ([8]; R265W, 10 μM ADP) of the same compound?
Its value is 30 nM.

And the “shift of AR-C69931MX concentration curve vs wild-type” value ([8]; R265W, in the presence of 10 μM ADP, compared to R256Q and R256T)?
The value was “even more leftward shift”.

And the “shift of AR-C69931MX concentration curve vs wild-type” value ([9]; R256QR265W, in the presence of 10 μM ADP)?
The value was “leftward shift”.
